Screens (PubChem BioAssay)
NPY-Y2 PAM-ag – NPY-Y2 potentiators or agonists, primary screen, cell-based. 0.45% of 220,000 active. Neuropeptide Y receptor type 2 (Homo sapiens), P49146. activation, % at 3.6 µM. cells expressing NPY-Y2, potentiator/agonist read-out; in the data active = activation above about 27%;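 also: cells stimulated with NPY near EC25 plus isoproterenol at EC100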
Target sequence (P49146 whole entry, looked up): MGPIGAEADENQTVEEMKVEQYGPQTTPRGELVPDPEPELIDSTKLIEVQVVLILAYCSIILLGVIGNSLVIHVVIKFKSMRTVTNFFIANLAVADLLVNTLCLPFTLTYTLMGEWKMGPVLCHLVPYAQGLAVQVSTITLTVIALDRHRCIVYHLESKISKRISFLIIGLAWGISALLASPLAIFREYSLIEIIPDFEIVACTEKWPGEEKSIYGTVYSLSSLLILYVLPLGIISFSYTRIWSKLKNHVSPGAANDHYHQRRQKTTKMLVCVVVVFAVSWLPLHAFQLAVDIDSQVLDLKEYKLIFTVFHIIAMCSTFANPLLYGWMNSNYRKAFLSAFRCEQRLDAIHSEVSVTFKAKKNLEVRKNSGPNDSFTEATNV
NPY-Y1 PAM-ag – NPY-Y1 receptor potentiators or agonists, primary screen, cell-based. Neuropeptide Y receptor type 1 (Homo sapiens), P25929. NPY-Y1 expressing cells, potentiator/agonist activation. activation, % at 3.6 µM. 0.37% of 220,000 active; in the data active = activation above about 33%, passing the limit was not always enough;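 also: cells stimulated with NPY at EC10 then isoproterenol at EC100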
Target sequence (P25929 whole entry, looked up): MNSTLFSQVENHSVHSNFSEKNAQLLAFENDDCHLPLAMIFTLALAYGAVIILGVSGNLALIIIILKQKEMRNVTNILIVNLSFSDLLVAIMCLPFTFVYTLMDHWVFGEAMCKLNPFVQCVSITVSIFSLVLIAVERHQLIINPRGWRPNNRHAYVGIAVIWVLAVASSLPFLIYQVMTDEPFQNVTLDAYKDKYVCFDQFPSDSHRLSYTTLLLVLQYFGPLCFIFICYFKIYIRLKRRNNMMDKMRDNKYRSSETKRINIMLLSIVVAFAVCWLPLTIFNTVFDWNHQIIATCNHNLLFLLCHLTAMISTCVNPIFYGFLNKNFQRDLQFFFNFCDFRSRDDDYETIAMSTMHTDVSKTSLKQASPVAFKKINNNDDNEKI
NPY-Y1 antag – NPY-Y1 receptor antagonists, primary screen, cell-based; Neuropeptide Y receptor type 1 (Homo sapiens), P25929; 1% of 200,000 active; HEK293-CNG Y1 cells, membrane potential fluorescence; NPY at EC95, then isoproterenol; AID 1040, 2008; inhibition, % at 3.6 µM;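 active = inhibition above the campaign mean inhibition of all tested compounds plus 3 SD, cut at about 20% in these data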
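Assay system: HEK293 cells with Y1 receptor plus CNG channel | Probe or stimulus: NPY (25 nM), isoproterenol (1 µM), Ro 20-1724 (25 µM) | Timing: Compound incubation 1 h at room temperature, readout 45 min post-stimulation | Measured by: Membrane-potential fluorescent dye readout | Benchmarks: High control isoproterenol alone, low control NPY with isoproterenol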
NPY Y2 blocker – NPY-Y2 receptor antagonists, primary screen, cell-based; NPY-Y2 expressing cells, antagonist mode; AID 793, 2007; inhibition, % at 2.7 µM; 0.99% of 140,000 active; Neuropeptide Y receptor type 2 (Homo sapiens), P49146; in the data active = inhibition above about 17%
NPY-Y1 confirm – NPY-Y1 potentiators or agonists, confirmation, cell-based | shares compounds with NPY-Y1 PAM-ag | cell-based NPY-Y1 potentiator/agonist assay | activation, % at 3.6 µM | 20% of 280 active | AID 1546, 2009; in the data active = activation above about 45%;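 also: cells challenged with NPY at its EC10 plus isoproterenol stimulus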
NPY-Y2 counter – NPY-Y2 potentiators or agonists, counter-screen for NPY-Y1 potentiator project, cell-based, fluorescence | shares compounds with NPY-Y1 PAM-ag | HEK293-CNG cells, membrane-potential fluorescence (FLIPR), 1536-well | activation, % at 3.6 µM | 20% of 280 active | AID 1649, 2009; in the data active = activation above about 33%
NPY-Y1 agonist – NPY-Y1 direct agonists without NPY, confirmation, counter-screen for NPY-Y1 potentiator project, cell-based, fluorescence; shares compounds with NPY-Y1 PAM-ag; HEK293 Y1-CNGC, membrane potential fluorescence, agonist mode; activation, % at 3.6 µM; 50% of 280 active;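 active = percent activation above the mean of DMSO-only control wells plus 3 SD of those wells, cut at about 18% in these data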;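 also: cells challenged with isoproterenol plus Ro 20-1724 with no NPY in test wells; Y1 agonism lowers isoproterenol-driven cAMP and reduces probe fluorescence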
NPY-Y2 ag – NPY-Y2 direct agonists without NPY, counter-screen for NPY-Y1 potentiator project, cell-based, fluorescence | HEK293 Y2-CNGC, membrane potential fluorescence, agonist mode | activation, % at 3.6 µM | 67% of 280 active | shares compounds with NPY-Y1 PAM-ag;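 active = activation above the solvent-only control wells' mean plus 3 SD, cut at about 11% in these data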;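 also: agonism lowers cAMP so well fluorescence drops in active wells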
CNGC inh 2 – CNGC cAMP sensor activity inhibitors, counter-screen for NPY-Y1 potentiator/agonist project, cell-based, HEK293-CNG parental, membrane potential fluorescence, Y1 set; shares compounds with NPY-Y1 PAM-ag; isoproterenol cAMP; inhibition, % at 3.6 µM; 42% of 280 active; AID 1704, 2009;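 active = inhibition above the mean of stimulated solvent-only control wells plus 3 SD, cut at about 22% in these data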
Of the large screens only hits and unclear results are named; the others gave an inactive call (follow-up assays come after a bar, where shown). Shown are actives, neighbours in structure and some others; about 1.8% of the full set was active somewhere.

CC(C)c1ccc(S(=O)(=O)c2n[nH]n3c2nc(=O)c2ccccc23)cc1	none
Cc1ccc(S(=O)(=O)O/N=C2\CCCc3ccccc32)cc1	none
O=C(Nc1ccc(N2CCCCC2)c(Cl)c1)c1ccc(N2CCOCC2)c([N+](=O)[O-])c1	NPY-Y1 PAM-ag 42 | NPY-Y1 confirm 48 | NPY-Y2 counter 37 | NPY-Y1 agonist 34 | NPY-Y2 ag 40 | CNGC inh 2 25
O=C(c1ccc2c3c(cccc13)CC2)C1CCCN(Cc2ccncc2)C1 (centres undefined)	NPY-Y1 PAM-ag 77 (no result: NPY Y2 blocker) | NPY-Y1 confirm inactive | NPY-Y2 counter inactive | NPY-Y1 agonist inactive | NPY-Y2 ag inactive | CNGC inh 2 inactive
CCOC(=O)/C=C/C(=O)Nc1ccc(Oc2ccccc2)cc1	NPY-Y1 PAM-ag 38.6 (no result: NPY Y2 blocker) | NPY-Y1 confirm inactive | NPY-Y2 counter inactive | NPY-Y1 agonist inactive | NPY-Y2 ag 18.8 | CNGC inh 2 25.2
O=C(OCC(=O)N1CCCc2ccccc21)c1cnc(Cl)c(Cl)c1	NPY-Y1 PAM-ag 49 | NPY-Y1 confirm inactive | NPY-Y2 counter inactive | NPY-Y1 agonist 22 | NPY-Y2 ag inactive | CNGC inh 2 25
CC1CC(C)CN(CCCNC(=O)c2cc3c(=O)[nH]c4ccccc4c3n2C)C1 (centres undefined)	NPY-Y1 PAM-ag 41 (no result: NPY Y2 blocker) | NPY-Y1 confirm inactive | NPY-Y2 counter inactive | NPY-Y1 agonist 26 | NPY-Y2 ag 19 | CNGC inh 2 inactive
Cc1ccccc1CNC(=O)C(=O)Nc1nccs1	none (no result: NPY Y2 blocker)
CC(C)N(C(=O)c1sc2cc([N+](=O)[O-])ccc2c1Cl)C(C)C	NPY-Y1 PAM-ag 85 | NPY-Y1 confirm inactive | NPY-Y2 counter inactive | NPY-Y1 agonist inactive | NPY-Y2 ag 18 | CNGC inh 2 inactive
CCOC(=O)C1=C(C)C2C3C(=O)N(c4cc(C)ccc4C)C(=O)C3C1(C)C1C(=O)N(c3cc(C)ccc3C)C(=O)C21 (centres undefined)	NPY-Y1 PAM-ag 44 | NPY-Y1 confirm inactive | NPY-Y2 counter inactive | NPY-Y1 agonist inactive | NPY-Y2 ag inactive | CNGC inh 2 inactive
Cc1noc2ncnc(Sc3ccc(Cl)cc3)c12	NPY-Y1 PAM-ag 66 | NPY-Y1 confirm inactive | NPY-Y2 counter inactive | NPY-Y1 agonist inactive | NPY-Y2 ag inactive | CNGC inh 2 inactive
COC(=O)c1c(NC(=S)Nc2ccc(C(=O)N3CCOCC3)cc2)sc2c1CCC2	none (no result: NPY Y2 blocker)
CC(C)N=C1NN=C(c2ccc(Cl)c(Cl)c2)CS1	NPY-Y1 PAM-ag 49 (no result: NPY Y2 blocker) | NPY-Y1 confirm inactive | NPY-Y2 counter inactive | NPY-Y1 agonist inactive | NPY-Y2 ag inactive | CNGC inh 2 inactive
Cc1ccc(C)c(S(=O)(=O)Nc2ccc(C(=O)NCCc3ccccn3)cc2)c1	none (no result: NPY Y2 blocker)
COCc1cc(C)nc(SCC[N+](C)(C)CC(=O)Nc2cccc(C(F)(F)F)c2)c1C#N	NPY-Y1 PAM-ag 54 (no result: NPY Y2 blocker) | NPY-Y1 confirm inactive | NPY-Y2 counter inactive | NPY-Y1 agonist inactive | NPY-Y2 ag inactive | CNGC inh 2 inactive
CCN(CC)S(=O)(=O)c1ccc(N=Cc2c(C)c(C#N)c(=O)n(C)c2O)cc1	none
OCCSc1nc(N2CCOCC2)nc(N2CCOCC2)n1	none (no result: NPY Y2 blocker)
CC12CCC(c3n[nH]c(=S)nc31)C2(C)C (centres undefined)	none
COC(=O)[C@H](C)NC(=O)NCc1ccccc1	none (no result: NPY-Y1 antag, NPY Y2 blocker)
Cc1ccc(S(=O)(=O)N(CC(=O)N2CCC(C)CC2)Cc2ccccc2F)cc1	NPY-Y1 PAM-ag 79 | NPY-Y1 confirm inactive | NPY-Y2 counter inactive | NPY-Y1 agonist inactive | NPY-Y2 ag inactive | CNGC inh 2 inactive
CCOC(=O)c1c(N)n(-c2ccc(N)cc2)c2nc3ccccc3nc12	none
CCN(CC)C(=O)c1ccccc1NS(C)(=O)=O	NPY-Y1 PAM-ag 37 (no result: NPY Y2 blocker) | NPY-Y1 confirm inactive | NPY-Y2 counter inactive | NPY-Y1 agonist inactive | NPY-Y2 ag inactive | CNGC inh 2 inactive
CC(C)CCSc1nc(N)c(C#N)cc1C#N	none
COc1cc(/C=C(\C#N)c2nc3ccccc3s2)cc([N+](=O)[O-])c1O	none (no result: NPY Y2 blocker)
CCOC(=O)C1=C(CC)Nc2ccccc2N/C1=N\S(=O)(=O)c1cc(Br)ccc1Br	NPY-Y1 PAM-ag 33 (no result: NPY Y2 blocker) | NPY-Y1 confirm inactive | NPY-Y2 counter inactive | NPY-Y1 agonist inactive | NPY-Y2 ag inactive | CNGC inh 2 inactive
O=C1C2C3c4ccccc4C(Br)(c4ccccc43)C2C(=O)N1c1ccccc1O (centres undefined)	NPY-Y1 PAM-ag 38 | NPY-Y1 confirm inactive | NPY-Y2 counter inactive | NPY-Y1 agonist 26 | NPY-Y2 ag 15 | CNGC inh 2 32
Cc1ccccc1S(=O)(=O)N(CC(O)CN1C(=O)NC(C)(C)C1=O)c1ccccc1 (centres undefined)	none (no result: NPY-Y1 antag, NPY Y2 blocker)
Cc1cc2oc3c(c(=O)c2cc1C)C(c1ccc(C(C)C)cc1)N(CCCN1CCOCC1)C3=O (centres undefined)	none
CCN(CC)C(=O)c1ccc2c(c1)nnn2C	none
O=C(COC(=O)c1ccc2[nH]c3c(c2c1)CCCC3)Nc1ccccc1	none
O=C(NNC(=S)NCc1ccccc1)c1ccc2c(c1)OCO2	none
COc1ccccc1N1CCN(C(=O)CSc2ncnc3scc(-c4ccccc4)c23)CC1	none
O=C(OCN1C(=O)c2ccccc2C1=O)c1ccc2c(=O)n3c(nc2c1)CCC3	none
O=C(c1ccccc1)N1CCN(c2n[nH]c(=O)[nH]c2=O)CC1	NPY-Y1 PAM-ag 45 (no result: NPY Y2 blocker) | NPY-Y1 confirm inactive | NPY-Y2 counter inactive | NPY-Y1 agonist inactive | NPY-Y2 ag inactive | CNGC inh 2 inactive
O=C1/C(=C/c2ccccn2)SC(=S)N1c1cccc(O)c1	NPY-Y1 PAM-ag 54 (no result: NPY-Y1 antag, NPY Y2 blocker) | NPY-Y1 confirm 57 | NPY-Y2 counter 38 | NPY-Y1 agonist 41 | NPY-Y2 ag 37 | CNGC inh 2 32
[O-]/[N+](=C/c1cccnc1)c1ccc(Br)cc1	none
Cn1c(N)c(C(=O)Nc2ccc3ccccc3c2)sc1=S	none
